Experimental data taken from ChEMBL document CHEMBL2062435, “Synthesis and in vitro antibacterial activity of gemifloxacin derivatives containing a substituted benzyloxime moiety” (2012).

Key:
Type in all cases: functional
Pseudomonas aeruginosa [1] = test: Antimicrobial activity against extended spectrum beta-lactamases-producing Pseudomonas aeruginosa 10-18 after 18-24 hrs by two-fold serial dilution method
Method in brief: (§1)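 Agar-medium twofold serial dilution against Gram-positive and Gram-negative strains; MIC taken as the lowest compound concentration giving complete inhibition of bacterial growth after incubation at 35 °C for 18-24 h.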

[2] = test system: Staphylococcus epidermidis; test: Antimicrobial activity against extended spectrum beta-lactamases-producing methicillin-sensitive Staphylococcus epidermidis 10-11 after 18-24 hrs by two-fold serial dilution method; method in brief: as §1
Escherichia coli [3] = test: Antimicrobial activity against extended spectrum beta-lactamases-producing Escherichia coli 10-4 after 18-24 hrs by two-fold serial dilution method; method in brief: as §1
Enterococcus faecalis [4] = test: Antimicrobial activity against Enterococcus faecalis 10-5 after 18-24 hrs by two-fold serial dilution method; method in brief: as §1
Pseudomonas aeruginosa [5] = test: Antimicrobial activity against extended spectrum beta-lactamases-producing Pseudomonas aeruginosa 10-20 after 18-24 hrs by two-fold serial dilution method; method in brief: as §1
Klebsiella pneumoniae [6] = test: Antimicrobial activity against Klebsiella pneumoniae 10-4 after 18-24 hrs by two-fold serial dilution method; method in brief: as §1
Escherichia coli [7] = test: Antimicrobial activity against extended spectrum beta-lactamases-producing Escherichia coli 10-2 after 18-24 hrs by two-fold serial dilution method; method in brief: as §1
Enterococcus faecium [8] = test: Antimicrobial activity against Enterococcus faecium 10-5 after 18-24 hrs by two-fold serial dilution method; method in brief: as §1
[9] = test system: Staphylococcus epidermidis; test: Antimicrobial activity against extended spectrum beta-lactamases-producing methicillin-sensitive Staphylococcus epidermidis 10-15 after 18-24 hrs by two-fold serial dilution method; method in brief: as §1
Staphylococcus aureus [10] = test: Antimicrobial activity against extended spectrum beta-lactamases-producing methicillin-resistant Staphylococcus aureus 10-11 after 18-24 hrs by two-fold serial dilution method
Method in brief: (§2)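 Agar twofold serial dilution MIC against clinical isolates. MIC was taken as the lowest concentration giving complete inhibition of bacterial growth after incubation at 35 °C for 18-24 h.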

Streptococcus pneumoniae [11] = test: Antimicrobial activity against extended spectrum beta-lactamases-producing Streptococcus pneumoniae 10-4 after 18-24 hrs by two-fold serial dilution method; method in brief: as §1
Pseudomonas aeruginosa [12] = test: Antimicrobial activity against extended spectrum beta-lactamases-producing Pseudomonas aeruginosa 10-9 after 18-24 hrs by two-fold serial dilution method; method in brief: as §1
Pseudomonas aeruginosa [13] = test: Antimicrobial activity against Pseudomonas aeruginosa 10-12 after 18-24 hrs by two-fold serial dilution method; method in brief: as §1
[14] = test system: Staphylococcus epidermidis; test: Antimicrobial activity against extended spectrum beta-lactamases-producing methicillin-resistant Staphylococcus epidermidis 10-10 after 18-24 hrs by two-fold serial dilution method; method in brief: as §2
Enterococcus faecalis [15] = test: Antimicrobial activity against Enterococcus faecalis 10-6 after 18-24 hrs by two-fold serial dilution method; method in brief: as §1
Staphylococcus aureus [16] = test: Antimicrobial activity against Staphylococcus aureus ATCC […] after 18-24 hrs by two-fold serial dilution method; method in brief: as §1
Enterococcus faecalis [17] = test: Antimicrobial activity against Enterococcus faecalis 10-7 after 18-24 hrs by two-fold serial dilution method; method in brief: as §1
Escherichia coli [18] = test: Antimicrobial activity against Escherichia coli 10-3 after 18-24 hrs by two-fold serial dilution method; method in brief: as §1
[19] = test system: Staphylococcus epidermidis; test: Antimicrobial activity against extended spectrum beta-lactamases-producing methicillin-sensitive Staphylococcus epidermidis 10-13 after 18-24 hrs by two-fold serial dilution method; method in brief: as §1
Pseudomonas aeruginosa [20] = test: Antimicrobial activity against extended spectrum beta-lactamases-producing Pseudomonas aeruginosa 10-15 after 18-24 hrs by two-fold serial dilution method; method in brief: as §1
Staphylococcus aureus [21] = test: Antimicrobial activity against extended spectrum beta-lactamases-producing methicillin-sensitive Staphylococcus aureus 10-14 after 18-24 hrs by two-fold serial dilution method; method in brief: as §1
Klebsiella pneumoniae [22] = test: Antimicrobial activity against Klebsiella pneumoniae 10-2 after 18-24 hrs by two-fold serial dilution method; method in brief: as §1
Enterococcus faecium [23] = test: Antimicrobial activity against Enterococcus faecium 10-9 after 18-24 hrs by two-fold serial dilution method; method in brief: as §1
Klebsiella pneumoniae [24] = test: Antimicrobial activity against Klebsiella pneumoniae 10-3 after 18-24 hrs by two-fold serial dilution method; method in brief: as §1
Escherichia coli [25] = test: Antimicrobial activity against Escherichia coli 10-1 after 18-24 hrs by two-fold serial dilution method; method in brief: as §1
Escherichia coli [26] = test: Antimicrobial activity against extended spectrum beta-lactamases-producing Escherichia coli 10-3 after 18-24 hrs by two-fold serial dilution method; method in brief: as §1
Klebsiella pneumoniae [27] = test: Antimicrobial activity against extended spectrum beta-lactamases-producing Klebsiella pneumoniae 10-1 after 18-24 hrs by two-fold serial dilution method; method in brief: as §1
Escherichia coli [28] = test: Antimicrobial activity against Escherichia coli 10-2 after 18-24 hrs by two-fold serial dilution method; method in brief: as §1
Klebsiella pneumoniae [29] = test: Antimicrobial activity against extended spectrum beta-lactamases-producing Klebsiella pneumoniae 10-2 after 18-24 hrs by two-fold serial dilution method; method in brief: as §1
Pseudomonas aeruginosa [30] = test: Antimicrobial activity against extended spectrum beta-lactamases-producing Pseudomonas aeruginosa 10-5 after 18-24 hrs by two-fold serial dilution method; method in brief: as §1
Staphylococcus aureus [31] = test: Antimicrobial activity against extended spectrum beta-lactamases-producing methicillin-sensitive Staphylococcus aureus 10-13 after 18-24 hrs by two-fold serial dilution method; method in brief: as §1
Staphylococcus aureus [32] = test: Antimicrobial activity against extended spectrum beta-lactamases-producing methicillin-resistant Staphylococcus aureus 10-15 after 18-24 hrs by two-fold serial dilution method; method in brief: as §2
Escherichia coli [33] = test: Antimicrobial activity against Escherichia coli ATCC 25922 after 18-24 hrs by two-fold serial dilution method; method in brief: as §1
Klebsiella pneumoniae [34] = test: Antimicrobial activity against extended spectrum beta-lactamases-producing Klebsiella pneumoniae 10-3 after 18-24 hrs by two-fold serial dilution method; method in brief: as §1
[35] = test system: Staphylococcus epidermidis; test: Antimicrobial activity against extended spectrum beta-lactamases-producing methicillin-resistant Staphylococcus epidermidis 10-13 after 18-24 hrs by two-fold serial dilution method; method in brief: as §2
Streptococcus pneumoniae [36] = test: Antimicrobial activity against extended spectrum beta-lactamases-producing Streptococcus pneumoniae 10-1 after 18-24 hrs by two-fold serial dilution method; method in brief: as §1

SMILES	MIC (Pseudomonas aeruginosa [1]) [µg/mL]	MIC [2] [µg/mL]	MIC (Escherichia coli [3]) [µg/mL]	MIC (Enterococcus faecalis [4]) [µg/mL]	MIC (Pseudomonas aeruginosa [5]) [µg/mL]	MIC (Klebsiella pneumoniae [6]) [µg/mL]	MIC (Escherichia coli [7]) [µg/mL]	MIC (Enterococcus faecium [8]) [µg/mL]	MIC [9] [µg/mL]	MIC (Staphylococcus aureus [10]) [µg/mL]	MIC (Streptococcus pneumoniae [11]) [µg/mL]	MIC (Pseudomonas aeruginosa [12]) [µg/mL]	MIC (Pseudomonas aeruginosa [13]) [µg/mL]	MIC [14] [µg/mL]	MIC (Enterococcus faecalis [15]) [µg/mL]	MIC (Staphylococcus aureus [16]) [µg/mL]	MIC (Enterococcus faecalis [17]) [µg/mL]	MIC (Escherichia coli [18]) [µg/mL]	MIC [19] [µg/mL]	MIC (Pseudomonas aeruginosa [20]) [µg/mL]	further results
COc1cc(CO/N=C2\CN(c3nc4c(cc3F)c(=O)c(C(=O)O)cn4C3CC3)CC2CN)cc(OC)c1OC.CS(=O)(=O)O (racemic)	4	8	8	1	0.5	> 128	> 128	8	8	2	8	8	0.125	2	4	0.125	2	16	2	8	MIC (Staphylococcus aureus [21]): 0.125 µg/mL; MIC (Klebsiella pneumoniae [22]): > 128 µg/mL; MIC (Enterococcus faecium [23]): 8 µg/mL; MIC (Klebsiella pneumoniae [24]): 8 µg/mL; MIC (Escherichia coli [25]): 128 µg/mL; MIC (Escherichia coli [26]): 16 µg/mL; MIC (Klebsiella pneumoniae [27]): > 128 µg/mL; MIC (Escherichia coli [28]): 16 µg/mL; MIC (Klebsiella pneumoniae [29]): > 128 µg/mL; MIC (Pseudomonas aeruginosa [30]): 8 µg/mL; MIC (Staphylococcus aureus [31]): 1 µg/mL; MIC (Staphylococcus aureus [32]): 0.25 µg/mL; MIC (Escherichia coli [33]): 0.5 µg/mL; MIC (Klebsiella pneumoniae [34]): > 128 µg/mL; MIC [35]: 0.5 µg/mL; MIC (Streptococcus pneumoniae [36]): 1 µg/mL
CS(=O)(=O)O.NCC1CN(c2nc3c(cc2F)c(=O)c(C(=O)O)cn3C2CC2)C/C1=N\OCc1ccc2c(c1)OCO2 (racemic)	2	2	2	0.5	0.25	> 128	> 128	4	4	1	2	4	0.06	1	2	0.06	1	8	1	4	MIC (Staphylococcus aureus [21]): 0.03 µg/mL; MIC (Klebsiella pneumoniae [22]): 2 µg/mL; MIC (Enterococcus faecium [23]): 4 µg/mL; MIC (Klebsiella pneumoniae [24]): 2 µg/mL; MIC (Escherichia coli [25]): 32 µg/mL; MIC (Escherichia coli [26]): 16 µg/mL; MIC (Klebsiella pneumoniae [27]): 128 µg/mL; MIC (Escherichia coli [28]): 2 µg/mL; MIC (Klebsiella pneumoniae [29]): > 128 µg/mL; MIC (Pseudomonas aeruginosa [30]): 8 µg/mL; MIC (Staphylococcus aureus [31]): 0.5 µg/mL; MIC (Staphylococcus aureus [32]): 0.5 µg/mL; MIC (Escherichia coli [33]): 0.125 µg/mL; MIC (Klebsiella pneumoniae [34]): 128 µg/mL; MIC [35]: 0.5 µg/mL; MIC (Streptococcus pneumoniae [36]): 1 µg/mL
